Assay results as given in ChEMBL document CHEMBL2163271, “Antitumor agents 295. E-ring hydroxylated antofine and cryptopleurine analogues as antiproliferative agents: design, synthesis, and mechanistic studies” (J Med Chem, 2012).
Active and inactive are the calls of the source. The rule behind the calls is not given here.

Legend:
PC-9 = assay: Cytotoxicity against human PC9 cells assessed as cell viability after 48 hrs by SRB assay; assay type: functional, cell-based; settings: PC-9, 48 h
Procedure, shortened: (§1)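 Human NSCLC lines (CL1-0, CL1-5, PC9, PC9IR) exposed to increasing compound concentrations for 48 h. Growth read by sulforhodamine B (SRB) staining, with IC50 in nM taken from the dose-response.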

HCT-8 = assay: Cytotoxicity against human HCT8 cells after 2 hrs by methylene blue staining-based spectrophotometric analysis; assay type: functional, cell-based; settings: HCT-8, 2 h
[1] = Cytotoxicity against human PC9IR cells assessed as cell viability after 48 hrs by SRB assay; assay type: functional, cell-based; procedure, shortened: as §1
MRC5 = assay: Cytotoxicity against human MRC5 cells assessed as cell viability after 48 hrs by SRB assay; assay type: functional, cell-based; settings: MRC5, 48 h
A549 [2] = assay: Downregulation of beta-catenin protein expression in human A549 cells at 3.6 to 100 nM after 48 hrs by Western blot analysis
A549 [3] = assay: Cytotoxicity against human A549 cells after 2 hrs by methylene blue staining-based spectrophotometric analysis; assay type: functional, cell-based; settings: A549, 2 h
A549 [4] = assay: Downregulation of cyclin D protein expression in human A549 cells at 3.6 to 100 nM after 48 hrs by Western blot analysis; assay type: functional, cell-based
DU-145 = assay: Cytotoxicity against human DU145 cells after 2 hrs by methylene blue staining-based spectrophotometric analysis; assay type: functional, cell-based; settings: DU-145, 2 h
A549 [5] = assay: Cytotoxicity against human A549 cells assessed as cell viability after 48 hrs by SRB assay; assay type: functional, cell-based; settings: A549, 48 h
[6] = Cytotoxicity against human CL1-0 cells assessed as cell viability after 48 hrs by SRB assay; assay type: functional, cell-based; settings: CL1-0, 48 h; procedure, shortened: as §1
KB = assay: Cytotoxicity against human KB cells after 2 hrs by methylene blue staining-based spectrophotometric analysis; assay type: functional, cell-based
[7] = Cytotoxicity against human CL1-5 cells assessed as cell viability after 48 hrs by SRB assay; assay type: functional, cell-based; settings: CL1-5, 48 h; procedure, shortened: as §1
A549 [8] = assay: Downregulation of HSP90 protein expression in human A549 cells at 3.6 to 100 nM after 48 hrs by Western blot analysis; assay type: functional, cell-based
Procedure, shortened: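 A549 cells treated with graded compound concentrations for 48 h. Whole-cell extracts were immunoblotted with antibody against HSP90.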

[9] = Cytotoxicity against human KBVIN cells overexpressing P-gp after 2 hrs by methylene blue staining-based spectrophotometric analysis; assay type: functional, cell-based
SK-BR-3 = assay: Cytotoxicity against human SKBR3 cells after 2 hrs by methylene blue staining-based spectrophotometric analysis; assay type: functional, cell-based; settings: SK-BR-3, 2 h

## COc1ccc2c3c(c4cc(OC)c(OC)cc4c2c1)C[C@H]1CCCCN1C3 [CRYPTOPLEURINE]
PC-9
  IC50: 0.0055 µM
HCT-8
  IC50: 0.00191 µM
[1]
  IC50: 0.0068 µM
MRC5
  IC50: 0.014 µM
A549 [2]
  Activity: Active
A549 [3]
  IC50: 0.00138 µM
A549 [4]
  Activity: Active
DU-145
  IC50: 0.00159 µM
A549 [5]
  IC50: 0.0019 µM
[6]
  IC50: 0.005 µM
KB
  IC50: 0.00151 µM
[7]
  IC50: 0.0018 µM
A549 [8]
  Activity: Active

## COc1ccc2c3c(c4cc(OC)c(OC)cc4c2c1)C[C@H]1[C@H](O)CCN1C3
A549 [3]
  IC50: 0.27 µM
DU-145
  IC50: 0.85 µM
[9]
  IC50: 0.64 µM
KB
  IC50: 0.5 µM

## COc1ccc2c3c(c4cc(OC)c(OC)cc4c2c1)C[C@H]1CC[C@@H](O)CN1C3
SK-BR-3
  IC50: 0.348 µM
A549 [3]
  IC50: 0.082 µM
DU-145
  IC50: 0.066 µM
[9]
  IC50: 0.045 µM
KB
  IC50: 0.033 µM

## COc1ccc2c3c(c4cc(OC)c(OC)cc4c2c1)C[C@H]1COCCN1C3
MRC5
  IC50: 0.252 µM
A549 [5]
  IC50: 0.04 µM

## COc1ccc2c3c(c4cc(OC)c(OC)cc4c2c1)C[C@H]1C[C@@H](O)CCN1C3
SK-BR-3
  IC50: 0.295 µM
A549 [3]
  IC50: 0.072 µM
DU-145
  IC50: 0.059 µM
[9]
  IC50: 0.078 µM
KB
  IC50: 0.043 µM

## COc1ccc2c3c(c4cc(OC)c(OC)cc4c2c1)C[C@H]1C[C@H](OC)CCN1C3
A549 [3]
  IC50: 0.025 µM
DU-145
  IC50: 0.056 µM
[9]
  IC50: 0.066 µM
KB
  IC50: 0.1 µM

## COc1ccc2c3c(c4cc(OC)c(OC)cc4c2c1)C[C@H]1C[C@@H](O)[C@H](O)CN1C3
A549 [3]
  IC50: 14.5 µM
DU-145
  IC50: 1.71 µM
[9]
  IC50: 12.6 µM
KB
  IC50: 17.5 µM

## COc1ccc2c3c(c4cc(OC)c(OC)cc4c2c1)C[C@H]1CC[C@H](O)CN1C3
SK-BR-3
  IC50: 6.44 µM
A549 [3]
  IC50: 2.51 µM
DU-145
  IC50: 2.25 µM
[9]
  IC50: 3.07 µM
KB
  IC50: 2.25 µM

## CC[C@@]1(O)CCN2Cc3c(c4cc(OC)c(OC)cc4c4cc(OC)ccc34)C[C@H]2C1
A549 [3]
  IC50: 0.99 µM
DU-145
  IC50: 0.77 µM
[9]
  IC50: 0.87 µM
KB
  IC50: 0.92 µM

## COc1ccc2c3c(c4cc(OC)c(OC)cc4c2c1)C[C@H]1CCCN1C3 [(-)-ANTOFINE]
[9]
  IC50: 0.025 µM

## COc1ccc2c3c(c4cc(OC)c(OC)cc4c2c1)C[C@H]1[C@@H](O)CCN1C3
A549 [3]
  IC50: 2.81 µM
DU-145
  IC50: 3.2 µM
[9]
  IC50: 3.42 µM
KB
  IC50: 1.83 µM
